# Results from different studies.
# Protocols differ between the studies behind these lines.
# DYRK3: Dual specificity tyrosine-phosphorylation-regulated kinase 3 (DYRK3, Homo sapiens, UniProt O43781)
# BRDT BD2: Bromodomain testis-specific protein, BD2 (BRDT, Homo sapiens, UniProt Q58F21)
# BRWD1 BD2: Bromodomain and WD repeat-containing protein 1, BD2 (BRWD1, Homo sapiens, UniProt Q9NSI6)
# PTGS2: Prostaglandin G/H synthase 2 (PTGS2, Homo sapiens, UniProt P35354)
# NUAK1: NUAK family SNF1-like kinase 1 (NUAK1, Homo sapiens, UniProt O60285)
# DYRK1B: Dual specificity tyrosine-phosphorylation-regulated kinase 1B (DYRK1B, Homo sapiens, UniProt Q9Y463)
SMILES,target,test,system,setting,endpoint,value
Cn1cc(C(=O)Nc2cccc(C(=O)O)c2)ccc1=O,"CREB-binding protein, bromodomain (CREBBP, Homo sapiens, UniProt Q92793)","thermal stability, DSF",,100 µM,ΔTm,1.9 °C
O=C(O)c1ccc2c(c1)nc(Nc1ccc3ccccc3c1)c1ccncc12,DYRK3,"enzyme activity, inhibitor, radiometric",,1 µM,remaining activity,4%
NS(=O)(=O)c1ccc(Nc2nc(-c3ccc(F)cc3)c3ccccc3n2)cc1,BRDT BD2,"binding, competition with immobilised ligand",,1 µM,remaining binding,4%
Oc1ccc(-c2nc(-c3ccncc3)c(-c3ccc(F)cc3)[nH]2)cc1,BRWD1 BD2,"thermal stability, DSF",,10 µM,ΔTm,-0.73 °C
O=c1cc(-c2ccc(O)c(O)c2)oc2cc(O)cc(O)c12,PTGS2,"enzyme activity, inhibitor",,0.12 µg/mL,inhibition,21.6%
O=C(NCCCNc1nc(Nc2cccc(CN3CCOCC3)c2)ncc1C1CC1)C1CCC1,"Inhibitor of nuclear factor kappa-B kinase subunit epsilon (IKBKE, Homo sapiens, UniProt Q14164)","enzyme activity, inhibitor, radiometric",,1 µM,remaining activity,4%
O=C(O)c1ccc2c(c1)nc(NCCc1cccc(Cl)c1)c1ccncc12,DYRK3,"enzyme activity, inhibitor, radiometric",,1 µM,remaining activity,5%
Cc1cnc(Nc2ccc(OCCN3CCCC3)cc2)nc1Nc1cccc(S(=O)(=O)NC(C)(C)C)c1,BRDT BD2,"thermal stability, DSF",,10 µM,ΔTm,2.69 °C
Nc1ncnc2occ(-c3ccc(NC(=O)Nc4cc(C(F)(F)F)ccc4F)cc3)c12,"Cyclin-dependent kinase-like 5 (CDKL5, Homo sapiens, UniProt O76039)",cell-free assay,,20 µM,remaining signal,4.3%
Cc1cc2c(cc1N1C(=O)c3cccc4c(Cl)ccc(c34)C1=O)n(C)c(=O)n2C,BRWD1 BD2,"thermal stability, DSF",,10 µM,ΔTm,-1.4 °C
CN(C)C1CCN(CC#Cc2nn(C3CCCC3)c3nc(NCc4ccccc4)ncc23)C1 (stereo not shown),NUAK1,"enzyme activity, inhibitor, FRET",,0.1 µM,inhibition,0%
C[S+]([O-])c1ccc(-c2nc(-c3ccncc3)c(-c3ccc(F)cc3)[nH]2)cc1 (stereo not shown),"Transcription intermediary factor 1-beta (TRIM28, Homo sapiens, UniProt Q13263)","thermal stability, DSF",,10 µM,ΔTm,1.43 °C
O=C(O)c1ccc2c(c1)nc(NCCc1ccccc1)c1ncncc12,DYRK3,"enzyme activity, inhibitor, radiometric",,1 µM,remaining activity,25%
O=c1cc(-c2ccc(O)cc2)oc2cc(O)cc(O)c12,PTGS2,"enzyme activity, inhibitor",,0.12 µg/mL,inhibition,3.07%
O=C(O)c1ccc2c(c1)nc(Nc1ccc(Cl)cc1)c1ncncc12,DYRK1B,"enzyme activity, inhibitor, radiometric",,1 µM,remaining activity,80%
O=C(NCCCNc1nc(Nc2cccc(NC(=O)N3CCCC3)c2)ncc1C1CC1)C1CCC1,NUAK1,"enzyme activity, inhibitor, radiometric",,1 µM,remaining activity,51%
COC(=O)c1ccc(O)cc1,PTGS2,"enzyme activity, inhibitor",,0.49 µg/mL,inhibition,0%
CC(CCC(=O)NCC(=O)O)C1CCC2C3CCC4CC(O)CCC4(C)C3CC(O)C12C (stereo not shown),"Serine hydroxymethyltransferase, mitochondrial (SHMT2, Homo sapiens, UniProt P34897)",thermal stability,,50 µM,ΔTm,12.3 °C
COc1ccc2c(c1)c(CC(=O)O)c(C(F)(F)F)n2C(=O)c1ccc(Cl)cc1,PTGS2,"enzyme activity, inhibitor",,,kinact/KI,13000 M⁻¹ s⁻¹
C=C[C@@]1(C)C=C2CC[C@@H]3[C@](C)(CCC[C@@]3(C)C(=O)O)[C@H]2CC1,PTGS2,"enzyme activity, inhibitor",,0.24 µg/mL,inhibition,0%
N#Cc1cccc(Nc2nc3cc(C(=O)O)ccc3c3cnccc23)c1,DYRK1B,"enzyme activity, inhibitor, radiometric",,1 µM,remaining activity,10%
O=C(O)c1ccc(O)cc1,PTGS2,"enzyme activity, inhibitor",,3.9 µg/mL,inhibition,61.1%
O=C(O)c1ccc2c(c1)nc(Nc1ccccc1)c1ccncc12,DYRK1B,"enzyme activity, inhibitor, radiometric",,1 µM,remaining activity,73%
COc1ccc(-c2cc(=O)c3c(O)cc(O[C@@H]4O[C@H](CO)[C@@H](O)[C@H](O)[C@H]4O)cc3o2)cc1O,PTGS2,"enzyme activity, inhibitor",,31.25 µg/mL,inhibition,100%
COc1cccc(Nc2nc3cc(C(=O)O)ccc3c3cnccc23)c1,DYRK3,"enzyme activity, inhibitor, radiometric",,1 µM,remaining activity,2%
COc1cc(/C=C/C(=O)CC(=O)/C=C/c2ccc(O)c(OC)c2)ccc1O,"Rho-associated protein kinase 2 (Rock2, Rattus norvegicus, UniProt Q62868)","enzyme activity, inhibitor",,1 µM,activity vs control,90%
CCN1CCN(Cc2ccc(NC(=O)c3ccc(C)c(Oc4ccnc5[nH]ccc45)c3)cc2C(F)(F)F)CC1,"Inositol-tetrakisphosphate 1-kinase (Homo sapiens, UniProt Q13572)","target engagement in cells, inhibitor, chemoproteomics",Huh-7,1 µM,inhibition,-10.6%
O=C(O)c1ccc2c(c1)nc(Nc1ccc(Cl)cc1)c1ccncc12,DYRK3,"enzyme activity, inhibitor, radiometric",,1 µM,remaining activity,2%
